Source: PubChem
m-calpain inh = blocks pig calpain II enzyme activity | inhibition, % at 16 µM | 220,000 compounds, 0.37% hits | purified calpain II, fluorogenic peptide substrate, 30 min;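 active = inhibition above about 50%, limit read from the data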
WT yeast gro inh = growth inhibition of WT yeast, mitochondrial fusion screen; mitochondrial fusion phenotypic screen, WT strain; inhibition, % at 10 µM; 190,000 compounds, 2.1% hits; in the data active = inhibition above about 58%; tested in S. cerevisiae
Rad51 HR inh = Rad51 (human) homologous recombination inhibition; Q06609; hRad51 DNA strand exchange, fluorescence dequenching; inhibition, % at 10 µM; 200,000 compounds, 0.085% hits;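 active = inhibition above 40% at the single screening dose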
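Test system: preformed human Rad51 ssDNA filaments. Compound dosing: single dose, 10 µM final compound. Incubation: filaments 15 min 37 °C, then compound 30 min. Technique: FRET fluorescence dequenching, excitation 485 nm, emission 520 nm. Read-out basis: percent inhibition from fluorescence, normalised to plate control and blank means. Benchmarks: plate controls and plate blanks.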
PMI activator = phosphomannose isomerase (human) activation. activation factor at 20 µM. P34949. 190,000 compounds, 0.005% hits. purified human PMI, coupled resazurin fluorescence, 20 min; active compounds read high; 1 = vehicle control, 0 substrate-free wells;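 active = activation factor of 2 or more at 20 µM, relative to plate controls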
Target sequence (P34949 whole entry, looked up): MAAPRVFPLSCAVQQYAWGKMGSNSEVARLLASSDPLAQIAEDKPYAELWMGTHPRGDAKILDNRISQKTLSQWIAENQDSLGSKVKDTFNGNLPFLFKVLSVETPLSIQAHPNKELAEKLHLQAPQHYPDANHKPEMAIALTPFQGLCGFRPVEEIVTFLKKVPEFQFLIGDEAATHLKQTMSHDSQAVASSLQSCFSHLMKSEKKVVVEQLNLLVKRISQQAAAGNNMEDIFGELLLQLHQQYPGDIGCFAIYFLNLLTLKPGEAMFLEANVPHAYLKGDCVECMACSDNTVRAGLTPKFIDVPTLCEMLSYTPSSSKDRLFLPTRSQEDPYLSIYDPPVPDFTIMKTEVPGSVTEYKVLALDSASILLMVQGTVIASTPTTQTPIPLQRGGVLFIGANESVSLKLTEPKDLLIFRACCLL
Lmaj promast = reduces viability of Leishmania major promastigotes. resazurin fluorescence viability. inhibition, % at 10 µM. 200,000 compounds, 9% hits. AID 1063; in the data active = inhibition above about 50%;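 also: promastigotes grown with compound for 44 hours at 28 °C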
PMI act satM6P = activators of human phosphomannose isomerase at near-saturating mannose 6-phosphate; coupled PMI enzyme assay, resazurin fluorescence, 20 min; active compounds read high; 1 = untreated enzyme, 0 = substrate-free blank; 190,000 compounds, 0.34% hits; P34949; AID 1216; activation factor at 20 µM;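 active = activation factor of 2 or more at 20 µM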
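Material: human phosphomannose isomerase with PGI, G6PDH, diaphorase coupling enzymes. Quantity: 15 ng/mL PMI. Medium: HEPES pH 7.4 buffer with MgCl2 and Tween-20. Reagent: Near-saturating mannose-6-phosphate, 1.0 mM. Compound: 20 µM single dose. Times: enzyme reaction with compound 20 min at room temperature. Detection: resorufin fluorescence at Ex 544/Em 590 nm.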
Hits are given with their value. Rows were chosen to be rich in hits. Some 9.8% of all compounds tested hit in one or more screens of this group.

How did Cc1noc(C)c1COC(=O)c1ccc(N(C)C)cc1 do in these assays?
m-calpain inh: inactive; WT yeast gro inh: inactive; Rad51 HR inh: inactive; PMI activator: inactive; Lmaj promast: inactive; PMI act satM6P: inactive

What do the screens show for `CN1CCN(C(=S)Nc2cccc(C(F)(F)F)c2)CC1`?
m-calpain inh: inactive; WT yeast gro inh: inactive; Rad51 HR inh: inactive; PMI activator: inactive; Lmaj promast: 83; PMI act satM6P: inactive

What do the screens show for `Nc1nc(CN2CCN(Cc3ccc4c(c3)OCO4)CC2)nc(Nc2ccccc2)n1`?
m-calpain inh: inactive; WT yeast gro inh: inactive; Rad51 HR inh: inactive; PMI activator: inactive; Lmaj promast: 71.5; PMI act satM6P: inactive

What do the screens show for `CCS(=O)(=O)N1CCN(C2CCC(C)CC2)CC1` (stereo not drawn)?
m-calpain inh: inactive; WT yeast gro inh: inactive; Rad51 HR inh: inactive; PMI activator: inactive; Lmaj promast: 90; PMI act satM6P: inactive

What do the screens show for `C=CCn1c(-c2ccc(C)cc2)nc2ccccc21`?
m-calpain inh: inactive; WT yeast gro inh: inactive; Rad51 HR inh: inactive; PMI activator: inactive; Lmaj promast: 87; PMI act satM6P: inactive

How did Cn1c(=O)c(=O)n(C)c2cc(S(=O)(=O)N3CCc4ccccc43)ccc21 do in these assays?
m-calpain inh: inactive; WT yeast gro inh: inactive; Rad51 HR inh: inactive; PMI activator: inactive; Lmaj promast: 52; PMI act satM6P: inactive

What do the screens show for `O=S(=O)(c1cccc(-c2csc(-c3ccccc3)n2)c1)N1CCOCC1`?
m-calpain inh: inactive; WT yeast gro inh: inactive; Rad51 HR inh: inactive; PMI activator: inactive; Lmaj promast: inactive; PMI act satM6P: inactive

What do the screens show for `ClC(/C=N/n1cnnc1)=C/c1ccccc1`?
m-calpain inh: inactive

What do the screens show for `Cc1ccnc(NC(=O)CCC(=O)N(CC(=O)NCc2ccccc2)Cc2cccs2)c1`?
m-calpain inh: inactive; WT yeast gro inh: inactive; Rad51 HR inh: inactive; PMI activator: inactive; Lmaj promast: inactive; PMI act satM6P: inactive

How did CN(C(=O)COC(=O)c1ccc2ccccc2n1)C1CCS(=O)(=O)C1 (stereo not drawn) do in these assays?
m-calpain inh: inactive; WT yeast gro inh: inactive; Rad51 HR inh: inactive; PMI activator: inactive; Lmaj promast: inactive; PMI act satM6P: inactive

How did Cc1ccc(C(c2nnnn2C2CCCCC2)N2CCc3ccccc32)cc1 (stereo not drawn) do in these assays?
m-calpain inh: inactive; WT yeast gro inh: inactive; Rad51 HR inh: inactive; PMI activator: inactive; Lmaj promast: 53.3; PMI act satM6P: inactive

What do the screens show for `COc1cccc(N2CCN(Cc3cccnc3)CC2)c1`?
m-calpain inh: inactive; WT yeast gro inh: inactive; Rad51 HR inh: inactive; PMI activator: inactive; Lmaj promast: inactive; PMI act satM6P: inactive

What do the screens show for `COc1ccc(-c2cc(-c3n[nH]c(=S)n3-c3cccc4ccccc34)[nH]n2)cc1`?
m-calpain inh: inactive; WT yeast gro inh: inactive; Rad51 HR inh: inactive; PMI activator: inactive; Lmaj promast: inactive; PMI act satM6P: inactive

Results for COc1ccc(/C=C2\SC(=S)N(CCCC(=O)Nc3ccccn3)C2=O)cc1OC ?
m-calpain inh: inactive; WT yeast gro inh: inactive; Rad51 HR inh: inactive; PMI activator: inactive; Lmaj promast: 63; PMI act satM6P: inactive

Results for Cc1cc(OCCOCCN2CCCC2)ccc1C(C)C ?
m-calpain inh: inactive; WT yeast gro inh: inactive; Rad51 HR inh: inactive; PMI activator: inactive; Lmaj promast: 100; PMI act satM6P: inactive

How did CCN(CC)CCN(Cc1cc2ccc(C)cc2[nH]c1=O)C(=O)Nc1ccc(Cl)cc1 do in these assays?
m-calpain inh: inactive; WT yeast gro inh: inactive; Rad51 HR inh: inactive; PMI activator: inactive; Lmaj promast: 63; PMI act satM6P: inactive

What do the screens show for `Cc1ccc(N2C(=O)[C@@H]3[C@H](C2=O)C2CCCN2[C@@H]3C(=O)c2ccccc2)cc1` (stereo partly drawn)?
m-calpain inh: inactive; WT yeast gro inh: inactive; Rad51 HR inh: inactive; PMI activator: inactive; Lmaj promast: inactive; PMI act satM6P: 2

Results for Cc1ccccc1-c1ncc(CN2CCN(C3CCCCC3)C(CCO)C2)cn1 (stereo not drawn) ?
m-calpain inh: inactive; WT yeast gro inh: inactive; Rad51 HR inh: inactive; PMI activator: inactive; Lmaj promast: 56.0; PMI act satM6P: inactive

What do the screens show for `Cc1[nH][nH]c(=O)c1C(c1ccc(-c2cccc(C(=O)O)c2)o1)c1c(C)[nH][nH]c1=O`?
m-calpain inh: inactive; WT yeast gro inh: inactive; Rad51 HR inh: inactive; PMI activator: inactive; Lmaj promast: inactive; PMI act satM6P: inactive

Results for O=C(COc1ccccc1CNCc1ccccc1)Nc1ccccc1 ?
m-calpain inh: inactive; WT yeast gro inh: inactive; Rad51 HR inh: inactive; PMI activator: inactive; Lmaj promast: inactive; PMI act satM6P: inactive

How did CCc1cccc(OCCOCCN2CCCC2)c1 do in these assays?
m-calpain inh: inactive; WT yeast gro inh: inactive; Rad51 HR inh: inactive; PMI activator: inactive; Lmaj promast: 97; PMI act satM6P: inactive

Results for CN(C)CCN=Cc1c(O)n(Cc2ccccc2)c(=O)c2ccccc12 ?
m-calpain inh: inactive; WT yeast gro inh: inactive; Rad51 HR inh: inactive; PMI activator: inactive; Lmaj promast: inactive; PMI act satM6P: inactive

How did CC1CCc2sc(C(=O)N=Nc3c(O)[nH]c4ccccc34)cc2C1 (stereo not drawn) do in these assays?
m-calpain inh: inactive; WT yeast gro inh: inactive; Rad51 HR inh: inactive; PMI activator: inactive; Lmaj promast: inactive; PMI act satM6P: inactive

What do the screens show for `Cc1ccc(Nc2cc(C)nc(NCc3ccccc3)n2)cc1`?
m-calpain inh: inactive; WT yeast gro inh: inactive; Rad51 HR inh: inactive; PMI activator: inactive; Lmaj promast: 100; PMI act satM6P: inactive

How did COC(=O)c1cc(=O)n(Cc2ccco2)c(=Nc2ccc(F)c(Cl)c2)s1 do in these assays?
m-calpain inh: inactive; WT yeast gro inh: inactive; Rad51 HR inh: inactive; PMI activator: inactive; Lmaj promast: 100.0; PMI act satM6P: inactive

Results for CCOC(=O)c1sc(NC(=O)c2ccc(C)s2)cc1C ?
m-calpain inh: inactive; WT yeast gro inh: inactive; Rad51 HR inh: inactive; PMI activator: inactive; Lmaj promast: inactive; PMI act satM6P: inactive

How did CC(C)CN1C(=O)/C(=C(/C#N)C(=O)NC2CCCCC2)c2ccccc21 do in these assays?
m-calpain inh: inactive; WT yeast gro inh: inactive; Rad51 HR inh: inactive; PMI activator: inactive; Lmaj promast: 97.2; PMI act satM6P: inactive

What do the screens show for `O=C1c2[nH]nc(-c3ccccc3O)c2C(c2ccccc2F)N1Cc1ccco1` (stereo not drawn)?
m-calpain inh: inactive; WT yeast gro inh: inactive; Rad51 HR inh: inactive; PMI activator: inactive; Lmaj promast: 100; PMI act satM6P: inactive

What do the screens show for `CC(=O)Nc1cn(-c2ccccc2)nc1-c1ccccc1`?
m-calpain inh: inactive; WT yeast gro inh: inactive; Rad51 HR inh: inactive; PMI activator: inactive; Lmaj promast: inactive; PMI act satM6P: inactive

What do the screens show for `CCCn1c(NC(=O)C2CCN(S(=O)(=O)c3cccs3)CC2)nc2ccccc21`?
m-calpain inh: inactive; WT yeast gro inh: inactive; Rad51 HR inh: inactive; PMI activator: inactive; Lmaj promast: 97; PMI act satM6P: inactive
